For data set [1], the species on record is Homo sapiens. The data set is described as follows: Induction of INFalpha production in human HLA-DR(+), CD11c(+) and CD123(-) expressing mDC after 24 hrs by intracellular cytokine staining method. Type of data set: functional, cell-based. The gist of the method: (§1)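 PBMCs were stimulated with aqueous compound for 24 h, with GolgiPlug (10 ng/ml) present for the final 6 h. Cells were washed and surface-stained for lineage markers (mDC HLA-DR+ CD11c+ CD123−; pDC HLA-DR+ CD11c− CD123+). They were then permeabilized with Perm/Fix buffer and stained with fluorochrome-conjugated anti-cytokine antibodies for flow cytometry.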

The species entered for data set [2] is Homo sapiens. The data set is described as follows: Induction of TNFalpha production in human HLA-DR(+), CD11c(-) and CD123(+) expressing pDC after 24 hrs by intracellular cytokine staining method. The format is functional, cell-based. The gist of the method:
as §1

A short description of data set [3]: Induction of IL6 expression in human HLA-DR(+), CD11c(+) and CD123(-) expressing mDC after 24 hrs by intracellular cytokine staining method. Type of data set: functional. Also on record: concentration or dose not given beside the values. The procedure, abridged:
as §1

The species named for data set [4] is Homo sapiens. The data set can be described thus: Induction of TNFalpha production in human HLA-DR(+), CD11c(-) and CD123(+) expressing pDC after 24 hrs by […]. Type of data set: functional. For orientation: An ELISA detects its analyte on a solid surface through an enzyme-linked reagent.
Data set [5] concerns HEK293. The data set is described as follows: Toxicity against human TLR8 expressing HEK293 cells after 24 hrs by live/dead fixable aqua staining method. Type of data set: cell-based. Particulars: hek293, 24 h. The gist of the method:
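HEK293-hTLR8 reporter cells were stimulated with compound for 24 h. Cells were then incubated with Live/Dead fixable Aqua dye for 30 min, washed extensively, and read for viability by flow cytometry.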

The subject of data set [6] is PBMC. The data set is described as follows: Induction of IFNgamma production in primary human PBMC after 24 hrs by ELISA method. The format is functional, cell-based.
In data set [7] the test system is PBMC. The data set can be described thus: Reduction in IFNalpha production in primary human PBMC at >10 uM after 24 hrs by ELISA method. Type of data set: functional, cell-based.
Data set [8] has as its system PBMC. The data set can be described thus: Induction of TNFalpha production in primary human PBMC after 24 hrs by ELISA method. The format is functional, cell-based. The procedure, abridged: (§2)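 Ficoll-isolated healthy-donor PBMCs at 0.5 × 10^6 cells/well in RPMI-1640/10% FBS were stimulated 24 h with aqueous compound. Supernatant TNFa was assayed with a […]. Data are from three donors in triplicate, with SEM shown.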

Data set [9] is filed under the species Homo sapiens. The data set is described as follows: Induction of INFalpha production in human HLA-DR(+), CD11c(-) and CD123(+) expressing pDC after 24 hrs by intracellular cytokine staining method. The format is functional, cell-based. The procedure, abridged: as §1
For data set [10], the species on record is Homo sapiens. The data set can be described thus: Induction of apoptosis in human HLA-DR(+), CD11c(-) and CD123(+) expressing pDC at 10 uM after 24 hrs by Annexin-V staining method. Type of data set: functional. The procedure, abridged:
(§3)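 PBMCs were stimulated for 24 h with compound at doses of 0.01 nM, 1 nM, 100 nM and 10 µM. Cells were phenotyped into mDC (HLA-DR+ CD11c+ CD123−) and pDC (HLA-DR+ CD11c− CD123+) and stained with Annexin-V to read apoptosis by flow cytometry.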

For data set [11], the species on record is Homo sapiens. The data set is described as follows: Induction of apoptosis in human HLA-DR(+), CD11c(+) and CD123(-) expressing mDC at 10 uM after 24 hrs by Annexin-V staining method. The format is functional. The procedure, abridged:
as §3

Data set [12] has as its system PBMC. The data set is described as follows: Induction of IFNalpha production in primary human PBMC at 0.001 to 10 uM after 24 hrs by ELISA method. Type of data set: functional, cell-based. The gist of the method:
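Fresh healthy-donor PBMCs were isolated by Ficoll and plated at 0.5 × 10^6 cells/well in RPMI-1640/10% FBS with antibiotics. Aqueous compound formulations were added for 24 h across 0.0001–10 µM. Supernatant IFNa was measured by ELISA. Data are from three donors, each run in triplicate, with SEM shown.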

Data set [13] deals with T1, Toll-like receptor 7 (Homo sapiens, UniProt Q9NYK1).
T1 sequence (Q9NYK1 whole entry): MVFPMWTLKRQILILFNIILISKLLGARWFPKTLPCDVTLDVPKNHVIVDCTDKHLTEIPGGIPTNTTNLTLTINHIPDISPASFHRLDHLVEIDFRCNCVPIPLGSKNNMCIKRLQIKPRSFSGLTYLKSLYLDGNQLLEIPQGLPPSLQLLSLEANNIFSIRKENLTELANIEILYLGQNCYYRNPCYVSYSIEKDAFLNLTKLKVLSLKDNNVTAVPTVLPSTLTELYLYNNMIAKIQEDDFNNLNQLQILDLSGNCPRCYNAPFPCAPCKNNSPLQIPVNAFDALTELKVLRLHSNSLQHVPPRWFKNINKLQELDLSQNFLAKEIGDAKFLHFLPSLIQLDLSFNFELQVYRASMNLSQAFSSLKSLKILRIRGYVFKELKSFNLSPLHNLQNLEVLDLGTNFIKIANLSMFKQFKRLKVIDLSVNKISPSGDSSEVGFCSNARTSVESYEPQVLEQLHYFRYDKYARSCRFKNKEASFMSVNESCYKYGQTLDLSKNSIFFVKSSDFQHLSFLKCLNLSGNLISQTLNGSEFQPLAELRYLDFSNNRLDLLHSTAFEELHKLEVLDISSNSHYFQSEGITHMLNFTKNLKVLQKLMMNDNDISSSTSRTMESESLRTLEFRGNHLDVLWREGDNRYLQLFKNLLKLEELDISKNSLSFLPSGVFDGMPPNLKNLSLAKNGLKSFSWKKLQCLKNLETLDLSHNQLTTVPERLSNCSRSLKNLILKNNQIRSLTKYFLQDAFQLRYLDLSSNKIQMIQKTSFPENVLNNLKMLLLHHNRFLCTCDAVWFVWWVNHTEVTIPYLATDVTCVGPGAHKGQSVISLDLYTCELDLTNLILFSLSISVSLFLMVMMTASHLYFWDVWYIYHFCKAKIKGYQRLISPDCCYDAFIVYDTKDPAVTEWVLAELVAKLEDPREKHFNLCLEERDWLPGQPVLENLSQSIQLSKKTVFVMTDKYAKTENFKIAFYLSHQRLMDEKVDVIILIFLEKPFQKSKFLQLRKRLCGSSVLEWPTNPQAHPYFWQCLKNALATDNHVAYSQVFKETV
The data set can be described thus: Activation of human TLR7 expressed in HEK293 cells after 24 hrs by NFkappaB-mediated SEAP reporter gene assay. Type of data set: cell-based. The conditions noted are these: read-out: EC50. The gist of the method:
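HEK293 cells stably transfected with hTLR7 or hTLR8 plus an NF-kB-driven SEAP reporter were kept in DMEM/10% FBS with selection antibiotics. Aqueous compound formulations were added for 24 h, and supernatant SEAP was read colorimetrically. Points were run in triplicate and averaged. Activity was scaled to the maximum of a reference agonist set at 100%. EC50 was taken from dose-response curves with 95% CI.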

Data set [14] is filed under the species Homo sapiens. The data set can be described thus: Induction of TNFalpha production in human HLA-DR(+), CD11c(+) and CD123(-) expressing mDC after 24 hrs by intracellular cytokine staining method. The format is functional, cell-based. The gist of the method: as §1
For data set [15], the species on record is Homo sapiens. The data set can be described thus: Induction of INFalpha production in human HLA-DR(+), CD11c(+) and CD123(-) expressing mDC after 24 hrs by […]. The format is functional.
Data set [16] is filed under the species Homo sapiens. The data set can be described thus: Induction of TNFalpha production in human HLA-DR(+), CD11c(+) and CD123(-) expressing mDC after 24 hrs by intracellular cytokine staining.
Data set [17] is filed under the species Homo sapiens. The data set can be described thus: Induction of INFalpha production in human HLA-DR(+), CD11c(-) and CD123(+) expressing pDC after 24 hrs by […]. Type of data set: functional.
For data set [18], the species on record is Homo sapiens. The data set can be described thus: Induction of apoptosis in human HLA-DR(+), CD11c(+) and CD123(-) expressing mDC at 1 nM after 24 hrs by Annexin-V staining method. The format is functional. The gist of the method: as §3
The species named for data set [19] is Homo sapiens. The data set is described as follows: Induction of apoptosis in human HLA-DR(+), CD11c(-) and CD123(+) expressing pDC at 1 nM after 24 hrs by Annexin-V staining method. The format is functional. The gist of the method: as §3
Data set [20] has as its system PBMC. The data set can be described thus: Induction of TNFalpha production in primary human PBMC at 0.001 to 10 uM after 24 hrs by ELISA method. Type of data set: functional, cell-based. The procedure, abridged: as §2

Molecules are shown by their SMILES. Activity calls are given as the source filed them. The rule behind the calls is not given here.

Regarding `CCCCOc1nc(N)c2[nH]c(=O)n(CC3CCNCC3)c2n1.Cl`, the Activity entry in data set [1] is “Dose-dependent effect”; in data set [2], “Dose-dependent effect”; in data set [3], 2.95%; in data set [4], “Dose-dependent effect”; in data set [5], “Non-toxic”; in data set [9], “Dose-dependent effect”. Besides, the Activity entry in data set [14], in data set [15], in [16] and in [17] was “Dose-dependent effect” in each case. In addition, the result in data set [6] and in data set [8] was inactive. For the same molecule, the inhibition result in data set [7] was “Dose-dependent effect”. Moreover, the outcome in data set [10], in data set [11] and in data set [12] was Active. Also, the EC50 – broadly, the concentration needed to bring the measured effect to its halfway point – in data set [13] was 3.95 µM.

As for `CCCCOc1nc(N)c2[nH]c(=O)n(CCCCCC3CCNCC3)c2n1.Cl`, the Activity result in data set [1] is “Dose-dependent effect”; in [2], “Dose-dependent effect”; in [3] it was 31.5%; in data set [4], “Dose-dependent effect”; in data set [5] it was “Toxic”; in data set [9], “Dose-dependent effect”. Moreover, the Activity result in [20], in [14], in data set [15], in data set [16] and in data set [17] was “Dose-dependent effect” in each case. Also, in data set [18], the result was inactive. For the same molecule, the outcome in data set [6], in data set [19], in [8] and in data set [12] was Active. In addition, the inhibition result in data set [7] was “Dose-dependent effect”. In addition, the EC50 in data set [13] was found to be 0.1 µM.

The record behind these values is ChEMBL document CHEMBL3396959, “Structural requirements for TLR7-selective signaling by 9-(4-piperidinylalkyl)-8-oxoadenine derivatives” (Bioorg Med Chem Lett, 2015).
